Legend:
(h)V1a = (h)V1a (Homo sapiens, UniProt P37288); experiment: In vitro V1a binding assay; conditions: for inhibition at 0.01 µM: read-out: % Binding inhibition (10^−8M); for inhibition at 0.001 µM: read-out: % Binding inhibition (10^−9M); for V1a binding affinity (in words): structure-activity discussion of Tables 1 and 2
How it was run: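 [3H]AVP (0.3 nM; KD 0.5 nM) competition binding on human recombinant V1a expressed in CHO cells, 60 min at RT. Nonspecific binding was defined with 1 µM AVP. Test compounds were run at selected concentrations, two independent experiments each in duplicate, with % binding inhibition recorded. IC50 came from a one-site sigmoidal variable-slope fit; Ki was calculated by Cheng–Prusoff.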

Lipophilicity logD7,4 = type: physicochemical; conditions: pH 7.4
CD-1 mouse brain = experiment: Effect of anesthetics on radiotracer brain uptake in CD-1 mice; type: in vivo; conditions: anesthetic ip 80 mg/kg, 30 min prior the radiotracer; 30 min after radiotracer
V2 = conditions: read-out: Ki V2; cited from earlier work

Sequence of (h)V1a (P37288 whole entry): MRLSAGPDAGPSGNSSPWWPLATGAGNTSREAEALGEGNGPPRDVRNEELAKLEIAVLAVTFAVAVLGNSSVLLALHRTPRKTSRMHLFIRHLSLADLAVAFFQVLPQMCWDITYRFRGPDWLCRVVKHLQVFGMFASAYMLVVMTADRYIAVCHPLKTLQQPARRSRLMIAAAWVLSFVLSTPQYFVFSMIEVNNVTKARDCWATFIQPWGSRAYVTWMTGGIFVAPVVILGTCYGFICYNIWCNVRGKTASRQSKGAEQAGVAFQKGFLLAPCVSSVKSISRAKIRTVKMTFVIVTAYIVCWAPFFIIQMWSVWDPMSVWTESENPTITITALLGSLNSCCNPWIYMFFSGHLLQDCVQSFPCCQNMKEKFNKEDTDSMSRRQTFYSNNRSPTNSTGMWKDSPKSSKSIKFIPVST

Compound	inhibition at 0.01 µM ((h)V1a) [%]	inhibition at 0.001 µM ((h)V1a) [%]	V1a binding affinity (in words) ((h)V1a)	logD (Lipophilicity logD7,4)	Effect on radiotracer brain uptake (CD-1 mouse brain)	Ki ((h)V1a) [µM]	Ki (V2) [µM]
CC1(C)CC2CC(C)(CN2C(=O)c2ccc(-c3c[nH]c4ccccc34)c(OCCF)c2)C1 (centres unmarked) [6c, (3-(2fluoroethoxy)-4-(1H-indol-3-yl)phenyl)(1,3,3-trimethyl-6-aza-bicyclo[3.2.1]octan-6yl)methanone]	92.6	45.1	high binding affinity	4.9	–	–	–
CC1(C)CC2CC(C)(CN2C(=O)c2ccc(-c3c[nH]c4ccccc34)cc2F)C1 (centres unmarked) [6b, (2-Fluoro-4-(1H-Indol-3-yl)phenyl)(1,3,3-trimethyl-6-aza-bicyclo[3.2.1]octan-6-yl)methanone]	77.1	33.4	lower binding affinity compared to the lead 1	4.8	–	–	–
COc1cc(C(=O)N2CCC(F)(F)CC2)ccc1-c1c[nH]c2ccccc12 [13b, (4-(1H-Indol-3-yl)-3-methoxyphenyl)(4,4-difluoropiperidin-1-yl)methanone]	9	13.7	–	1.6	–	–	–
CNC1(c2ccccc2Cl)CCCCC1=O (centres unmarked) [Ketamine]	–	–	–	–	did not significantly change	–	–
COc1cc(C(=O)Nc2ccc(F)cc2)ccc1-c1c[nH]c2ccccc12 [13e, N-(4-Fluorophenyl)-4-(1H-indol-3-yl)-3-methoxybenzamide]	4.6	5	–	3.2	–	–	–
COc1cc(C(=O)N2CC3(C)CC2CC(C)(C)C3)ccc1-c1c[nH]c2ccncc12 (centres unmarked) [8f, (3Methoxy-4-(1H-pyrrolo[3,2-c]pyridin-3-yl)phenyl)(1,3,3-trimethyl-6-aza-bicyclo[3.2.1]octan-6yl)methanone]	39.5	5.2	–	2.8	–	–	–
COc1cc(C(=O)N2CC3(C)CC2CC(C)(C)C3)ccc1-c1c[nH]c2cnccc12 (centres unmarked) [8e, (3Methoxy-4-(1H-pyrrolo[2,3-c]pyridin-3-yl)phenyl)(1,3,3-trimethyl-6-aza-bicyclo[3.2.1]octan-6yl)methanone]	44.2	-4.7	–	3.5	–	–	–
Cc1cnccc1-c1ccc(C(=O)N2CC3(C)CC2CC(C)(C)C3)cc1 (centres unmarked) [8h, (4-(3-Methylpyridin-4-yl)phenyl)(1,3,3-trimethyl-6-aza-bicyclo[3.2.1]octan-6-yl)methanone]	28.9	10.5	–	4.4	–	–	–
COc1cc(C(=O)N2CCN(C)CC2)ccc1-c1c[nH]c2ccccc12 [13a, (4-(1H-Indol-3-yl)-3-methoxyphenyl)(4-methylpiperazin-1-yl)methanone]	4.7	15.7	–	0.7	–	–	–
Cc1ccccc1-c1ccc(C(=O)N2CC3(C)CC2CC(C)(C)C3)c(F)c1 (centres unmarked) [8k, (3-Fluoro-6’-methylbiphenyl-4-yl)(1,3,3-trimethyl-6-aza-bicyclo[3.2.1]octan-6-yl)methanone]	81.2	22.8	good binding affinity	5.8	–	–	–
COc1cc(C(=O)N2CCCN(C)CC2)ccc1-c1c[nH]c2ccccc12 [13c, (4-(1H-Indol-3-yl)-3-methoxyphenyl)(4-methyl-1,4-diazepan-1-yl)methanone]	6.2	5.7	–	0.2	–	–	–
COc1cc(C(=O)N2C[C@]3(C)C[C@H]2CC(C)(C)C3)ccc1-c1c[nH]c2ccccc12 [(1S,5R)-1, (4-(1Hindol-3-yl)-3-methoxyphenyl)((1S,5R)-1,3,3-trimethyl-6-azabicyclo[3.2.1]octan-6-yl)methanone]	87.9	51.4	–	4.7	–	0.00066	0.6
COc1cc(C(=O)N2CC3(C)CC2CC(C)(C)C3)ccc1-c1ccc(F)nc1 (centres unmarked) [8a, (4-(6Fluoropyridin-3-yl)-3-methoxyphenyl)(1,3,3-trimethyl-6-aza-bicyclo[3.2.1]octan-6yl)methanone]	33.9	2.9	lower binding affinity compared to the lead 1	3.9	–	–	–
Cc1ccncc1-c1ccc(C(=O)N2CC3(C)CC2CC(C)(C)C3)c(F)c1 (centres unmarked) [8l, (2Fluoro-4-(4-methylpyridin-3-yl)phenyl)(1,3,3-trimethyl-6-aza-bicyclo[3.2.1]octan-6yl)methanone]	19.8	2.4	poor V1a binding affinity	4.5	–	–	–
Cc1ccccc1-c1ccc(C(=O)N2CC3(C)CC2CC(C)(C)C3)cc1 (centres unmarked) [8g, (2’-Methylbiphenyl-4-yl)(1,3,3-trimethyl-6-aza-bicyclo[3.2.1]octan-6-yl)methanone]	84.3	23.7	good binding affinity	5	–	–	–
COc1cc(C(=O)NC23CC4CC(CC(C4)C2)C3)ccc1-c1c[nH]c2ccccc12 [13d, N-Adamantan-1-yl-4-(1H-indol-3-yl)-3-methoxybenzamide]	4.8	7.4	–	5.8	–	–	–
Cc1ncccc1-c1ccc(C(=O)N2CC3(C)CC2CC(C)(C)C3)cc1 (centres unmarked) [8j, (4-(2-Methylpyridin-3-yl)phenyl)(1,3,3-trimethyl-6-aza-bicyclo[3.2.1]octan-6-yl)methanone]	18.2	-6.6	–	4.4	–	–	–
COc1cc(C(=O)N2CC3(C)CC2CC(C)(C)C3)ccc1-c1cn(C)c2ccccc12 (centres unmarked) [8c, (3Methoxy-4-(1-methyl-1H-indol-3-yl)phenyl)(1,3,3-trimethyl-6-aza-bicyclo[3.2.1]octan-6yl)methanone]	18.7	1.8	decrease in binding affinity	6	–	–	–
COc1cc(C(=O)N2CC3(C)CC2CC(C)(C)C3)ccc1-c1c[nH]c2ncccc12 (centres unmarked) [8d, (3Methoxy-4-(1H-pyrrolo[2,3-b]pyridin-3-yl)phenyl)(1,3,3-trimethyl-6-aza-bicyclo[3.2.1]octan-6yl)methanone]	28.7	4.4	–	2.9	–	–	–
Cc1ccncc1-c1ccc(C(=O)N2CC3(C)CC2CC(C)(C)C3)cc1 (centres unmarked) [8i, (4-(4-Methylpyridin-3-yl)phenyl)(1,3,3-trimethyl-6-aza-bicyclo[3.2.1]octan-6-yl)methanone]	43.9	12.8	–	4.4	–	–	–
COc1cc(C(=O)N2CC3(C)CC2CC(C)(C)C3)ccc1-c1cccnc1F (centres unmarked) [8b, (4-(2Fluoropyridin-3-yl)-3-methoxyphenyl)(1,3,3-trimethyl-6-aza-bicyclo[3.2.1]octan-6yl)methanone]	16	9.7	lower binding affinity compared to the lead 1	4	–	–	–

Source: article PMC6583924 (European journal of medicinal chemistry, 2017)
